Screening data: PubChem BioAssay, The Scripps Research Institute Molecular Screening Center
Rows were chosen to be rich in hits. Some 4.6% of all compounds tested hit in one or more screens of this group.
CHO parental Ca – ATP-evoked calcium signal inhibitors, parental CHO, primary screen, counter-screen for OX1R antagonist project, cell-based, fluorescence, Fluo-8 calcium dye | parental CHO-K1, ATP-induced calcium, Fluo-8 fluorescence | inhibition, % at 5.6 µM | hit rate 0.63% among 330,000;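 active = inhibition above that plate's mean sample inhibition plus 3 SD, cut at about 26% in these data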;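 note: 0% = ATP-challenged DMSO wells and 100% = DMSO wells without ATP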
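Material: parental CHO cells / Compound: single nominal dose of 5.6 µM per compound / Signal: Fluo-8 fluorescence / Replicates: singlicate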
TAAR1 antagonist – human TAAR1 antagonists, primary screen, Fluo-8 calcium fluorescence, CHO RD-HGA16 cells | Trace amine-associated receptor 1 (Homo sapiens), Q96RJ0 | antagonist | inhibition, % at 3 µM | hit rate 1.5% among 360,000;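 active = inhibition above a per-plate cutoff, the mean inhibition of test compounds on that plate plus 3 SD, cut at about 49% in these data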;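 note: 0% = DMSO plus EC80 beta-PEA response and 100% = DMSO alone without agonist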
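Test system: hTAAR1-expressing CHO RD-HGA16 cells, Gα16-coupled; Probe or stimulus: EC80 β-phenethylamine stimulus; Compound dosing: single nominal final test compound concentration of 3 µM; Timing: 140 s kinetic read after compound, 140 s after agonist; Signal: Fluo-8 calcium-sensitive fluorescence; Measure: % inhibition of agonist calcium response; Controls: DMSO and EC80 PEA controls.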
OX1R antag-1 – OX1R (HCRTR1) antagonists, primary screen, fluorescence, CHO/OX1R cells, Fluo-8 calcium, orexin A; Orexin/Hypocretin receptor type 1 (Homo sapiens), O43613; Fluo-8 calcium fluorescence; inhibition, % at 5 µM; hit rate 0.43% among 330,000; AID 434989, 2010;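 active = inhibition above its plate's threshold, mean inhibition of all tested compounds on the plate plus 3 SD, cut at about 37% in these data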;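 note: 0% = orexin A challenge wells and 100% = SB-334867-A antagonist wells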
Target sequence (O43613 whole entry, looked up): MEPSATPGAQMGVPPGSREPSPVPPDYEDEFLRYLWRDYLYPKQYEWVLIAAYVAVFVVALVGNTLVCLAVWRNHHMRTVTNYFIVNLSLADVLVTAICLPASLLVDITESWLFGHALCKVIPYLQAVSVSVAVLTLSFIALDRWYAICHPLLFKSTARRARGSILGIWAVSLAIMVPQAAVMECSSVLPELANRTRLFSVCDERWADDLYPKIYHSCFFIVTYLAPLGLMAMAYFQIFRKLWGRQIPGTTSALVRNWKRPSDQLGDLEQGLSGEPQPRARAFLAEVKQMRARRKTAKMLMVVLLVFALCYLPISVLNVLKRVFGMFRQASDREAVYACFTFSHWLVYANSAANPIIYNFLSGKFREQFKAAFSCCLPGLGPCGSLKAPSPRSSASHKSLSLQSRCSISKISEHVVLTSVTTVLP
TAAR1 ag – human TAAR1 agonists, primary screen, Fluo-8 calcium fluorescence, CHO RD-HGA16 cells; Trace amine-associated receptor 1 (Homo sapiens), Q96RJ0; vehicle wells 0%, saturating PEA agonist 100%; activation, % at 3 µM; hit rate 0.99% among 360,000; AID 624467, 2012;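 active = activation above the mean activation of all test compounds in the run plus 3 SD, cut at about 38% in these data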
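System: CHO-derived RD-HGA16 cells with stable Gα16 and human TAAR1 / Times: 17-24 h plating, Fluo-8 75 min 37 °C, 30 min RT / Technique: calcium-sensitive Fluo-8 signal, excitation 470-495, emission 515-575 nm / Measure: % activation relative to PEA EC100 response / Benchmarks: DMSO and PEA EC100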
OX1R antag-2 – antagonists of human orexin 1 receptor (OX1R) | Orexin/Hypocretin receptor type 1 (Homo sapiens), O43613 | OX1R-expressing cells, FRET antagonist read-out | inhibition, % at 6.6 µM | hit rate 1.8% among 330,000; in the data active = inhibition mostly above about 38%, no sharp cut-off; inactive = mostly below about 40%;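 note: 0% = agonist challenge alone and 100% = reference antagonist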
GPR7 antag – GPR7 receptor antagonists, primary screen, cell-based, fluorescence, single concentration; AID 1861, 2009; inhibition, % at 4.4 µM; hit rate 1.1% among 290,000; GPR7-expressing cells, fluorescence antagonist assay; in the data active = inhibition above about 16%, passing the limit was not always enough;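 note: cells stimulated with the agonist NPW; 0% = agonist with vehicle and 100% = vehicle without agonist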
Target sequence (P48145 whole entry, looked up): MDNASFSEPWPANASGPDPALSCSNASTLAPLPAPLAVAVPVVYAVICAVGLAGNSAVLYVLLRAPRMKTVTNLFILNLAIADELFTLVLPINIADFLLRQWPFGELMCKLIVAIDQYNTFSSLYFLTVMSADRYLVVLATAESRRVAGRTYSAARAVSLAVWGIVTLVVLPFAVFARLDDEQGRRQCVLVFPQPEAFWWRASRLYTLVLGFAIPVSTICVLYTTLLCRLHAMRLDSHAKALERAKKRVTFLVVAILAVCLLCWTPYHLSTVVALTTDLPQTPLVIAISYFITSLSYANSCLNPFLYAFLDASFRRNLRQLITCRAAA
OX1R HTRF conf – OX1R (HCRTR1) antagonists, confirmation, cell-based, HTRF | inhibition, % at 6.6 µM | OX1R-expressing cells, HTRF antagonist assay | AID 492964, 2010 | hit rate 49% among 1,800 | shares compounds with OX1R antag-2; in the data active = inhibition above about 55%;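 note: CHO cells expressing OX1R stimulated with orexin A at about EC80; 0% = agonist challenge alone and 100% = reference antagonist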
CHO-K1 HTRF cnt – signal inhibition in parental CHO-K1 cells, counter-screen for OX1R antagonist project, cell-based, HTRF; inhibition, % at 6.6 µM; shares compounds with OX1R antag-2; AID 493232, 2011; HTRF counterscreen; hit rate 48% among 1,800; in the data active = inhibition above about 17%;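 note: 0% = agonist challenge with vehicle and 100% = vehicle alone without agonist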
Numbers without * were called inactive; . = no result shown.

SMILES | CHO parental Ca | TAAR1 antagonist | OX1R antag-1 | TAAR1 ag | OX1R antag-2 | GPR7 antag | OX1R HTRF conf | CHO-K1 HTRF cnt
CCn1c(/C=C2/C(=O)N(C)c3ccccc32)nc2ccccc2c1=O | -21 | 22 | -15 | 14 | 86* | -4 | 28 | 8
N#Cc1c(-c2ccc(F)cc2)c(-c2ccc(F)cc2)nn(CCO)c1=O | . | -8 | . | 1 | . | . | . | .
N#CC1=C(N)N2C(=C(C#N)C1c1cccc(Br)c1)Nc1ccccc12 (stereo not drawn) | -16 | 31 | -5 | 13 | 32 | -7 | . | .
CC1(C)N([O-])C(c2ccccc2)=C[N+](=O)C1(C)C | -5 | -24 | 9 | 9 | 9 | -10 | . | .
CC(=O)Nc1ccc(S(=O)(=O)N2CCSC2c2ccccc2)cc1 (stereo not drawn) | 11 | 0 | -13 | 21 | 20 | -5 | . | .
Cc1cccc2nc(-c3cccc(NC(=O)c4ccc(Cl)cc4)c3)cn12 | -27 | -6 | -18 | -1 | 84* | -7 | 79* | 24*
O=C(Cn1c(Cn2c(-c3cnccn3)nc3ccccc32)nc2ccccc21)c1ccc(OC(F)(F)F)cc1 | . | 5 | . | 5 | . | . | . | .
Cn1c(SCC(=O)N/N=C/c2ccc([N+](=O)[O-])s2)nnc1-c1ccccc1 | -15 | -4 | -6 | 0 | 87* | -13 | 37 | 52*
CN(C(=S)Nc1ccc(SC(F)F)cc1)C(c1ccccc1)c1ccccc1 | 4 | -12 | -21 | -1 | 0 | 3 | . | .
O=C(Nc1ccc([N+](=O)[O-])cc1)C(=O)Nc1cccc(C(=O)O)c1 | -6 | -23 | -6 | 1 | 79* | -6 | 36 | 32*
CCOC(=O)c1ccc(CNCc2ccc(Br)cc2)cc1 | -12 | -21 | -8 | 3 | 25 | 1 | . | .
COc1cc(NC(C)CCCN)c2nc(C)ccc2c1Oc1ccc(F)cc1 (stereo not drawn) | . | -15 | . | 3 | . | . | . | .
CNC(=O)c1cc(S(=O)(=O)NCc2ccncc2)ccc1OC | 3 | -13 | -4 | 1 | 6 | -12 | . | .
CCCC[n+]1ccn(C2=C([O-])c3ccccc3C(=O)/C2=N\S(=O)(=O)c2ccccc2)c1 | -25 | 0 | -28 | 4 | 165* | -5 | 55 | 94*
C=CCn1c(=N)c(C(=O)NCCCOC)cc2c(=O)n3ccccc3nc21 | -16 | -19 | 15 | 2 | 137* | -11 | 56* | 83*
Cc1cc2c(nc1C)CCCN2S(=O)(=O)c1ccc(C(F)(F)F)cc1 | . | -4 | . | 1 | . | . | . | .
Cc1cc(N=NC(=O)c2ccccc2O)c2ccccc2c1O | -8 | 15 | -18 | 10 | 120* | -7 | 94* | 48*
Cn1c(O)c(N=NC(=O)c2ccco2)c2ccccc21 | -28 | -5 | -9 | 1 | 166* | -10 | 83* | 53*
O=C(C(=O)N1CCC(CNC(=O)C2COc3ccccc3O2)CC1)c1cccs1 (stereo not drawn) | . | 6 | . | 1 | . | . | . | .
CC[C@]12c3[nH]c4cc(CCC(=O)N(C)C)ccc4c3CCN1C(=O)[C@@H](CC(=O)NC(C)(C)C)C[C@@H]2C(=O)N1CCN(C(=O)c2ccco2)CC1 | -8 | -9 | -8 | 2 | 2 | . | . | .
Cc1noc(/C=C/c2cccnc2)c1[N+](=O)[O-] | 2 | -17 | -14 | -1 | 79* | 2 | 68* | 84*
N=c1c(C(=O)NC2CCCC2)cc2c(=O)n3ccccc3nc2n1CCN1CCOCC1 | -8 | 4 | -7 | 8 | 102* | -6 | 35 | 43*
O=C1C(Cl)=C(NCc2cccnc2)C(=O)c2ccccc21 | -5 | -4 | -2 | 1 | 84* | 14 | 66* | 98*
Cc1ccc(C(=O)c2ccccc2C(=O)OCC(=O)N2C(C)CCCC2C)cc1 (stereo not drawn) | -6 | 2 | -15 | -1 | 19 | . | . | .
CCOC(=O)c1nnn(-c2ccc([N+](=O)[O-])cc2[N+](=O)[O-])c1C | -20 | 11 | -6 | 5 | 143* | -3 | 46 | 73*
SMILES | CHO parental Ca | TAAR1 antagonist | OX1R antag-1 | TAAR1 ag | OX1R antag-2 | GPR7 antag | OX1R HTRF conf | CHO-K1 HTRF cnt
CC1(C(=O)NS(=O)(=O)c2cccc(F)c2)CCN1C(=O)c1ccccc1 (stereo not drawn) | . | -9 | . | 0 | . | . | . | .
O=C(Nc1nc(-c2ccccc2)cs1)C1CCCO1 (stereo not drawn) | -6 | -1 | -17 | 10 | 8 | 12 | . | .
C=CCn1c(=O)c(C#N)cc2c(=O)n3ccccc3nc21 | -6 | -17 | -9 | 7 | 137* | 4 | 44 | 34*
O=C(N/N=C/c1ccncc1)c1cc([N+](=O)[O-])cc([N+](=O)[O-])c1 | -8 | -13 | -20 | 6 | 86* | -12 | 50 | 74*
CN(C)C(=O)c1ccc2c(c1[N+](=O)[O-])C(=O)c1ccccc1C2=O | -6 | -1 | -9 | 3 | 93* | -7 | 58* | 55*
O=c1oc2ccccc2cc1-c1cn2ccccc2n1 | 6 | 13 | 0 | 2 | 95* | -9 | 72* | 20*
CC(C)[n+]1ccn(C2=C([O-])c3ccccc3C(=O)/C2=N\S(=O)(=O)c2ccccc2)c1 | -3 | -11 | -19 | 1 | 77* | 5 | 69* | 96*
O=c1[nH]c(CN2CCc3ccccc3C2)nc2ccccc12 | -38 | 0 | 36 | 7 | 31 | -2 | . | .
Cc1ncc(CO)c2cc(C(N)=O)c(=Nc3ccccc3)oc12 | -13 | 2 | -19 | 9 | 150* | 6 | 31 | 42*
Cc1cccc(OCCn2cc(/C=N/NC(=O)c3ccncc3)c3ccccc32)c1 | -20 | 20 | -25 | 5 | 16 | 13 | . | .
O=C(CN1CCOCC1)Nc1cc([N+](=O)[O-])ccc1Cl | -4 | -15 | -5 | 10 | 79* | -10 | 31 | 35*
O=C(N[C@H](C(=O)N1CCC[C@H]1C(=O)NCc1ccccc1)c1ccccc1)C1CCCC1 | . | -4 | . | 1 | . | . | . | .
COc1cc(-c2cc(=O)c3ccc(O)cc3o2)cc(OC)c1OC | . | 2 | . | 1 | . | . | . | .
O=C(NCCCN1CCOCC1)c1sc2cc([N+](=O)[O-])ccc2c1Cl | -9 | . | -11 | . | 93* | -2 | 39 | 56*
CCc1c(C)nc(SCC(N)=O)c(C#N)c1C | -12 | -8 | -7 | 2 | 6 | -9 | . | .
